Laboratory results: ChEMBL document CHEMBL1129639, “Synthesis and cardiotonic activity of novel pyrimidine derivatives: crystallographic and quantum chemical studies” (J Med Chem, 1996)

Experiments:
Cavia porcellus [1] = species on record: Cavia porcellus; experiment: Effect on the contractile force of spontaneously beating atria from Reserpine-treated guinea pigs as percentage variation from the control at concentration of 10E-5 M; format: functional
How it was run: (§1)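 Atria from reserpine-treated guinea pigs (reserpine 2 mg/kg ip, 48 and 24 h before death; only tyramine-unresponsive preparations used). Bath solution at 29 °C, gassed 95% O2/5% CO2, pH 7.5, resting tension […]. After 90 min equilibration, compound added cumulatively, 5 min per concentration. Isometric developed-tension amplitude or beating rate given as % variation from untreated control. Mean ± SEM, 6-10 assays.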

Cavia porcellus [2] = species on record: Cavia porcellus; experiment: Effect on the contractile force of spontaneously beating atria from Reserpine-treated guinea pigs as percentage variation from the control at concentration of 10E-6 M; format: functional; how it was run: as §1
Cavia porcellus [3] = species on record: Cavia porcellus; experiment: Effect on the contractile force of spontaneously beating atria from Reserpine-treated guinea pigs as percentage variation from the control at concentration of 3 x 10E-4 M; format: functional; how it was run: as §1
Cavia porcellus [4] = species on record: Cavia porcellus; experiment: Effect on the contractile force of spontaneously beating atria from Reserpine-treated guinea pigs as percentage variation from the control at concentration of 3 x 10E-5 M; format: functional; how it was run: as §1
Cavia porcellus [5] = species on record: Cavia porcellus; experiment: Effect on the contractile force of spontaneously beating atria from Reserpine-treated guinea pigs as percentage variation from the control at concentration of 3 x 10E-6 M; format: functional; how it was run: as §1
Cavia porcellus [6] = species on record: Cavia porcellus; experiment: Effect on the frequency rate of spontaneously beating atria from Reserpine-treated guinea pigs as percentage variation from the control at concentration of 10E-3 M; format: functional; how it was run: as §1
Cavia porcellus [7] = species on record: Cavia porcellus; experiment: Effect on the frequency rate of spontaneously beating atria from Reserpine-treated guinea pigs as percentage variation from the control at concentration of 10E-4 M; format: functional; how it was run: as §1
Cavia porcellus [8] = species on record: Cavia porcellus; experiment: Effect on the frequency rate of spontaneously beating atria from Reserpine-treated guinea pigs as percentage variation from the control at concentration of 10E-5 M; format: functional; how it was run: as §1
Cavia porcellus [9] = species on record: Cavia porcellus; experiment: Effect on the frequency rate of spontaneously beating atria from Reserpine-treated guinea pigs as percentage variation from the control at concentration of 10E-6 M; format: functional; how it was run: as §1
Cavia porcellus [10] = species on record: Cavia porcellus; experiment: Compound was evaluated for its effect on the frequency rate of spontaneously beating atria from Reserpine-treated guinea pigs as percentage variation from the control at concentration of 3 x 10E-4 M; format: functional; how it was run: as §1
Cavia porcellus [11] = species on record: Cavia porcellus; experiment: Compound was evaluated for its effect on the frequency rate of spontaneously beating atria from Reserpine-treated guinea pigs as percentage variation from the control at concentration of 3 x 10E-6 M; format: functional; how it was run: as §1
Cavia porcellus [12] = species on record: Cavia porcellus; experiment: Effect on the contractile force of spontaneously beating atria from Reserpine-treated guinea pigs as percentage variation from the control at concentration of 10E-3 M; format: functional; how it was run: as §1
Cavia porcellus [13] = species on record: Cavia porcellus; experiment: Effect on the contractile force of spontaneously beating atria from Reserpine treated guinea pigs as percentage variation from the control at concentration of 10E-4 M; format: functional; how it was run: as §1
Cavia porcellus [14] = species on record: Cavia porcellus; experiment: (§2) Compound was evaluated for its effect on the frequency rate of spontaneously beating atria from Reserpine-treated guinea pigs as percentage variation from the control at concentration of 3 x 10E-5 M; format: functional, guinea pig; how it was run: as §1
Adenosine receptor A1 = target: T1, Adenosine receptor A1 (Cavia porcellus, UniProt P47745); experiment: Inhibition of [3H]-CHA binding to Adenosine A1 receptor in guinea pig heart
T1 sequence (P47745 whole entry): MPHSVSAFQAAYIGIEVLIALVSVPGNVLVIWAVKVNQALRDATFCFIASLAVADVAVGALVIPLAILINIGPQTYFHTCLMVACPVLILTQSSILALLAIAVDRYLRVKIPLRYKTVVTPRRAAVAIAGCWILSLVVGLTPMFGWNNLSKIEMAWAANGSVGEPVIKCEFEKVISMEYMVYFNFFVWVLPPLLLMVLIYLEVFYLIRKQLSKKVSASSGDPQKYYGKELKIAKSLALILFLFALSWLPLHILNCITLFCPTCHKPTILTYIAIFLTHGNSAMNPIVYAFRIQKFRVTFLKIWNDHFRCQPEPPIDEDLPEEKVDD
How it was run: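 Guinea pig heart membranes prepared in 50 mM Tris-HCl pH 7.4 and pretreated with adenosine deaminase 2 IU/mL for 30 min at 37 °C. Incubated with 1 nM [3H]CHA, membranes from 15 mg tissue, 120 min at 23 °C. Bound ligand separated by GF/B filtration; nonspecific binding defined with (R)-PIA. Six concentrations tested in triplicate; IC50 by probit analysis.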

Cavia porcellus [15] = species on record: Cavia porcellus; experiment: Inotropic effect in electrically driven left atrium from reserpine-treated guinea pigs at concentration of 10E-3 M; format: functional, Cardiac atrium
How it was run: (§3)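 Electrically driven left atrium from reserpine-treated guinea pigs (tyramine-unresponsive), 29 °C, pH 7.5, resting tension […], 90 min equilibration. Compound dissolved in DMSO and added cumulatively, 5 min per step. Where used, adenosine deaminase was preincubated 20 min, and basal force was taken after ADA addition. Developed tension given as % change over control. Mean ± SEM of six assays.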

Cavia porcellus [16] = species on record: Cavia porcellus; experiment: Inotropic effect in electrically driven left atrium from reserpine-treated guinea pigs at concentration of 10E-4 M; format: functional, Cardiac atrium; how it was run: as §3
Cavia porcellus [17] = species on record: Cavia porcellus; experiment: Inotropic effect in electrically driven left atrium from reserpine-treated guinea pigs at concentration of 10E-5 M; format: functional, Cardiac atrium; how it was run: as §3
Cavia porcellus [18] = species on record: Cavia porcellus; experiment: Inotropic effect in electrically driven left atrium from reserpine-treated guinea pigs at concentration of 10E-6 M; format: functional, Cardiac atrium; how it was run: as §3
Cavia porcellus [19] = species on record: Cavia porcellus; experiment: Inotropic effect in electrically driven left atrium from reserpine-treated guinea pigs at concentration of 3 x 10E-4 M; format: functional, Cardiac atrium; how it was run: as §3
Cavia porcellus [20] = species on record: Cavia porcellus; experiment: Inotropic effect in electrically driven left atrium from reserpine-treated guinea pigs at concentration of 3 x 10E-5 M; format: functional, Cardiac atrium; how it was run: as §3
Cavia porcellus [21] = species on record: Cavia porcellus; experiment: Inotropic effect in electrically driven left atrium from reserpine-treated guinea pigs at concentration of 3 x 10E-6 M; format: functional, Cardiac atrium; how it was run: as §3
Cavia porcellus [22] = species on record: Cavia porcellus; experiment: Ionotropic Response to 8-Phenyltheophylline (10e-4 M) in Electrically driven Left atrium from Resperpine-Treated Guinea pigs at the concentration of 10E-4 M; format: functional, Cardiac atrium
How it was run: (§4)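 Electrically driven left atrium from reserpine-treated guinea pigs, 29 °C, pH 7.5. Cumulative 8-phenyltheophylline concentration-effect curves were run without or with 3 × 10^-5 to 3 × 10^-4 M test compound (DMSO). Developed tension given as % variation from control. Mean ± SEM of four assays from four experiments; Student's t-test against the 8-phenyltheophylline-only atrium.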

Cavia porcellus [23] = species on record: Cavia porcellus; experiment: Ionotropic Response to 8-Phenyltheophylline (10e-4 M) in Electrically driven Left atrium from Resperpine-Treated Guinea pigs at the concentration of 3 x 10E-5 M; format: functional, Cardiac atrium; how it was run: as §4
Cavia porcellus [24] = species on record: Cavia porcellus; experiment: as §2; format: functional; how it was run: as §1
Cavia porcellus [25] = species on record: Cavia porcellus; experiment: Ionotropic Response to 8-Phenyltheophylline (10E-4) in Electrically driven Left atrium from Resperpine-Treated Guinea pigs at the concentration of 3 x 10E-4 M; format: functional, Cardiac atrium; how it was run: as §4
Cavia porcellus [26] = species on record: Cavia porcellus; experiment: Ionotropic Response to 8-Phenyltheophylline (10e-5 M) in Electrically driven Left atrium from Resperpine-Treated Guinea pigs at the concentration of 10E-4 M; format: functional, Cardiac atrium; how it was run: as §4
Cavia porcellus [27] = species on record: Cavia porcellus; experiment: Ionotropic Response to 8-Phenyltheophylline (10e-5 M)in Electrically driven Left atrium from Resperpine-Treated Guinea pigs at the concentration of 3 x 10E-5 M; format: functional, Cardiac atrium; how it was run: as §4
Cavia porcellus [28] = species on record: Cavia porcellus; experiment: Ionotropic Response to 8-Phenyltheophylline (10E-5) in Electrically driven Left atrium from Resperpine-Treated Guinea pigs at the concentration of 3 x 10E-4 M; format: functional, Cardiac atrium; how it was run: as §4
Cavia porcellus [29] = species on record: Cavia porcellus; experiment: Ionotropic Response to 8-Phenyltheophylline (3 x 10E-5 M) in Electrically driven Left atrium from Resperpine-Treated Guinea pigs at the concentration of 10E-4 M; format: functional, Cardiac atrium
How it was run: (§5)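 Guinea pigs pretreated with reserpine (2 mg/kg ip) 48 and 24 h before sacrifice; atria unresponsive to tyramine (2 µg/mL) used. Left atrium electrically driven, in oxygenated salt solution (95% O2/5% CO2, pH 7.5, 29 °C), resting tension […], isometric developed tension. 90 min equilibration; test agent present while cumulative 8-phenyltheophylline curves run, 5 min per concentration; % variation from control; mean ± SEM, four assays.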

Cavia porcellus [30] = species on record: Cavia porcellus; experiment: Ionotropic Response to 8-Phenyltheophylline (3 x 10E-5 M) in Electrically driven Left atrium from Resperpine-Treated Guinea pigs at the concentration of 3 x 10E-4 M; format: functional, Cardiac atrium; how it was run: as §5
Cavia porcellus [31] = species on record: Cavia porcellus; experiment: Ionotropic Response to 8-Phenyltheophylline (3 x 10E-5 M) in Electrically driven Left atrium from Resperpine-Treated Guinea pigs at the concentration of 3 x 10E-5 M; format: functional, Cardiac atrium; how it was run: as §5
Cavia porcellus [32] = species on record: Cavia porcellus; experiment: Ionotropic Response to 8-Phenyltheophylline (3 x 10E-6 M) in Electrically driven Left atrium from Resperpine-Treated Guinea pigs at the concentration of 10E-4 M; format: functional, Cardiac atrium; how it was run: as §5
Cavia porcellus [33] = species on record: Cavia porcellus; experiment: Ionotropic Response to 8-Phenyltheophylline (3 x 10E-6 M) in Electrically driven Left atrium from Resperpine-Treated Guinea pigs at the concentration of 3 x 10E-4 M; format: functional, Cardiac atrium; how it was run: as §5
Cavia porcellus [34] = species on record: Cavia porcellus; experiment: Ionotropic Response to 8-Phenyltheophylline (3 x 10E-6 M) in Electrically driven Left atrium from Resperpine-Treated Guinea pigs at the concentration of 3 x 10E-5 M; format: functional, Cardiac atrium; how it was run: as §5
Cavia porcellus [35] = species on record: Cavia porcellus; experiment: Ionotropic Response to 8-Phenyltheophylline in Electrically driven Left atrium from Resperpine-Treated Guinea pigs at the concentration of 10E-4 M; format: functional, Cardiac atrium; how it was run: as §5
Cavia porcellus [36] = species on record: Cavia porcellus; experiment: Ionotropic Response to 8-Phenyltheophylline in Electrically driven Left atrium from Resperpine-Treated Guinea pigs at the concentration of 3 x 10E-4 M; format: functional, Cardiac atrium; how it was run: as §5
Cavia porcellus [37] = species on record: Cavia porcellus; experiment: Ionotropic Response to 8-Phenyltheophylline in Electrically driven Left atrium from Resperpine-Treated Guinea pigs at the concentration of 3 x 10E-5 M; format: functional, Cardiac atrium; how it was run: as §5

## CCOC(=O)c1cnc(N(C)C)nc1
Cavia porcellus [1]
  Variation: 5.55%
Cavia porcellus [2]
  Variation: 1.19%
Cavia porcellus [3]
  Variation: 11.71%
Cavia porcellus [4]
  Variation: 11.04%
Cavia porcellus [5]
  Variation: 4.76%
Cavia porcellus [6]
  Variation: 18.51%
Cavia porcellus [7]
  Variation: 11.11%
Cavia porcellus [8]
  Variation: 3.71%
Cavia porcellus [9]
  Variation: 0%
Cavia porcellus [10]
  Variation: 14.81%
Cavia porcellus [11]
  Variation: 0%
Cavia porcellus [12]
  Variation: -59.61%
Cavia porcellus [13]
  Variation: 9.03%
Cavia porcellus [14]
  Variation: 7.43%

## COC(=O)c1cnc(N(C)C)nc1Cc1ccccc1
Adenosine receptor A1
  IC50: 21.3 µM
Cavia porcellus [1]
  Variation: 8.97%
Cavia porcellus [2]
  Variation: 0%
Cavia porcellus [3]
  Variation: -55.28%
Cavia porcellus [4]
  Variation: -6.54%
Cavia porcellus [5]
  Variation: 5.83%
Cavia porcellus [6]
  Variation: -100%
Cavia porcellus [7]
  Variation: -16.06%
Cavia porcellus [8]
  Variation: 0%
Cavia porcellus [9]
  Variation: 0%
Cavia porcellus [15]
  Variation: -100%
Cavia porcellus [16]
  Variation: -14.2%
Cavia porcellus [17]
  Variation: 7.45%
Cavia porcellus [18]
  Variation: 0%
Cavia porcellus [19]
  Variation: -48.3%
Cavia porcellus [20]
  Variation: -5.21%
Cavia porcellus [21]
  Variation: 4.85%
Cavia porcellus [22]
  Variation: 19%
Cavia porcellus [23]
  Variation: 20.2%
Cavia porcellus [10]
  Variation: -55.15%
Cavia porcellus [24]
  Variation: -8.03%
Cavia porcellus [11]
  Variation: 0%
Cavia porcellus [12]
  Variation: -100%
Cavia porcellus [13]
  Variation: -13.54%
Cavia porcellus [25]
  Variation: -6.66%
Cavia porcellus [26]
  Variation: -3.33%
Cavia porcellus [27]
  Variation: 11%
Cavia porcellus [28]
  Variation: -22.2%
Cavia porcellus [29]
  Variation: 2.72%
Cavia porcellus [30]
  Variation: -11%
Cavia porcellus [31]
  Variation: 14.9%
Cavia porcellus [32]
  Variation: -4.34%
Cavia porcellus [33]
  Variation: -28.9%
Cavia porcellus [34]
  Variation: 8.79%
Cavia porcellus [35]
  Variation: -9.37%
Cavia porcellus [36]
  Variation: -33.52%
Cavia porcellus [37]
  Variation: -6.66%
